Common to all, as to assay type: functional
Test [1] has as its system Mus musculus. Description: Topical treatment of intracutaneous HSV-1(KOS) herpes simplex virus type 1 infection of Nu/nu mice for mean day of appearance of skin lesions and/or paralysis of the hind legs at 0.3% concentration (v/v in DMSO). In outline: (§1)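 Inocula were TK⁻ HSV-1 at 10⁶ CCID50/0.05 mL or HSV-1 KOS at 10^4.7 PFU/0.05 mL. Test formulations in DMSO were applied topically four times daily for 5 days, starting at infection. Skin lesions, hind-leg paralysis and death were recorded daily for 28 (KOS) or 49 (TK⁻) days, with five mice per group.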

Test [2] deals with Human alphaherpesvirus 1. As to the kind of experiment: Evaluated for the minimum inhibitory concentration (MIC) in primary rabbit kidney (PRK) by 50% against herpes simplex virus type-1 (HSV-1) with strains KOS. In outline: (§2)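 Confluent primary rabbit kidney cell cultures infected with 100 CCID50 virus; after 1 h adsorption residual virus removed and cells incubated with varying compound concentrations. Cytopathogenicity scored when complete in infected untreated controls; MIC = concentration reducing virus-induced cytopathogenicity by 50%. Compounds tested as such or after preincubation in medium with 10% fetal calf serum, 24 h, 37 °C.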

A further test is filed under the species Oryctolagus cuniculus. As to the kind of experiment: Evaluated for the minimum cytotoxic concentration (MCC) upon preincubation of rabbit kidney cells in medium containing 10% fetal calf serum at 37 degree Celsius for 24 hr. The following applies: Oryctolagus cuniculus, kidney; read-out: MCC. Put shortly:
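Primary rabbit kidney cell cultures were exposed to compounds, some preincubated 24 h at 37 °C in medium with 10% fetal calf serum. The minimum cytotoxic concentration was the level causing a microscopically detectable change in normal cell morphology.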

In test [3] the test system is Mus musculus. Description: Topical treatment of intracutaneous HSV-1(KOS) herpes simplex virus type 1 infection of Nu/nu mice for mean day of appearance of skin lesions and/or paralysis of the hind legs at 1% concentration (v/v in DMSO). In outline: as §1
Test [4] deals with Human alphaherpesvirus 2. Description: Evaluated for the minimum inhibitory concentration (MIC) in primary rabbit kidney (PRK) by 50% against herpes simplex virus type-2 (HSV-2) with strains G. Put shortly:
(§3)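 Confluent primary rabbit kidney cell monolayers were infected with 100 CCID50 of virus. After 1 h adsorption, residual virus was removed and cells were incubated with serial compound concentrations. Cytopathogenicity was scored once it reached completion in untreated infected controls. The endpoint was the concentration reducing virus-induced cytopathogenicity by 50%.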

Test [5] deals with Mus musculus. As to the kind of experiment: Topical treatment of intracutaneous HSV-1(KOS) herpes simplex virus type 1 infection of Nu/nu mice for mean day of appearance of skin lesions and/or paralysis of the hind legs at 3% concentration (v/v in DMSO). In outline: as §1
The subject of test [6] is Human alphaherpesvirus 1. Description: Evaluated for the minimum inhibitory concentration (MIC) in primary rabbit kidney (PRK) by 50% against herpes simplex virus type-1 (HSV-1) with strains F. In outline: as §2
Another test has as its system Vaccinia virus. As to the kind of experiment: Evaluated for the minimum inhibitory concentration (MIC) in primary rabbit kidney (PRK) by 50% against vaccinia virus. The following applies: Orthopoxvirus vaccinia. In outline: as §3
The test system of test [7] is Mus musculus. Description: Topical treatment of intracutaneous TK- herpes simplex virus type 1 of strain VMW 1837 infection of Nu/nu mice for mean day of appearance of skin lesions and/or paralysis of the hind legs at 1% concentration (v/v in DMSO). In outline: as §1
The subject of test [8] is Human alphaherpesvirus 1. Description: Evaluated for the minimum inhibitory concentration (MIC) in primary rabbit kidney (PRK) by 50% against herpes simplex virus type-1 (HSV-1) with strains McIntyre. Put shortly: as §2
Test [9] concerns Human alphaherpesvirus 2. As to the kind of experiment: Evaluated for the minimum inhibitory concentration (MIC) in primary rabbit kidney (PRK) by 50% against herpes simplex virus type-2 (HSV-2) with strains 196. In outline:
as §2

Test [10] has as its system Human alphaherpesvirus 1. Description: Evaluated for the minimum inhibitory concentration (MIC) in primary rabbit kidney (PRK) by 50% against TK- herpes simplex virus type 1 (TK- HSV-1) with strain VMW 1837. Put shortly: as §3
In test [11] the test system is Human alphaherpesvirus 2. As to the kind of experiment: Evaluated for the minimum inhibitory concentration (MIC) in primary rabbit kidney (PRK) by 50% against herpes simplex virus type-2 (HSV-2) with strains Lyons. Put shortly: as §2
The subject of test [12] is Vesicular stomatitis virus. As to the kind of experiment: Evaluated for the minimum inhibitory concentration (MIC) in primary rabbit kidney (PRK) by 50% against vesicular stomatitis virus. Put shortly: as §3
Test [13] concerns Human alphaherpesvirus 1. Description: Evaluated for the minimum inhibitory concentration (MIC) in primary rabbit kidney (PRK) by 50% against TK- herpes simplex virus type 1 (TK- HSV-1) with strain B2006. Put shortly: as §3
In test [14] the test system is Mus musculus. Description: Topical treatment of intracutaneous TK- herpes simplex virus type 1 of strain VMW 1837 infection of Nu/nu mice for mean day of appearance of skin lesions and/or paralysis of the hind legs at 3% concentration (v/v in DMSO). In outline: as §1
The subject of test [15] is Mus musculus. As to the kind of experiment: Topical treatment of intracutaneous TK- herpes simplex virus type 1 of strain VMW 1837 infection of Nu/nu mice for mean day of appearance of skin lesions and/or paralysis of the hind legs at 0.3% concentration (v/v in DMSO). In outline: as §1

The text below walks through data of ChEMBL document CHEMBL1124765, “Synthesis and biological properties of novel phosphotriesters: a new approach to the introduction of biologically active nucleotides into cells” (J Med Chem, 1990).

≈ marks a conversion by molar mass, not a printed value.

With `O=c1[nH]c(=O)n([C@H]2C[C@H](O)[C@@H](CO)O2)cc1/C=C/Br` [BRIVUDINE], the “Mean day appearance of lesions” value in the test with Mus musculus [1] stood at 6.2; with Mus musculus [3], 9.4; in the test on Mus musculus [5] it was 9.4; in the test on Mus musculus [7], 9.7; in the test with Mus musculus [14] it was 10.8; with Mus musculus [15] it was 8.8. Further, the MIC is 0.02 µg/mL (≈ 0.06 µM) in the test with Human alphaherpesvirus 1 [2]; 4 µg/mL (≈ 12 µM) against Human alphaherpesvirus 2 [4]; 0.02 µg/mL (≈ 0.06 µM) in the test with Human alphaherpesvirus 1 [6]; 7 µg/mL (≈ 21 µM) against Vaccinia virus; 0.02 µg/mL (≈ 0.06 µM) against Human alphaherpesvirus 1 [8]; 150 µg/mL (≈ 450 µM) against Human alphaherpesvirus 2 [9]. Moreover, the MIC with Human alphaherpesvirus 1 [10] was 300 µg/mL (≈ 901 µM); in the test with Human alphaherpesvirus 2 [11], 40 µg/mL (≈ 120 µM); in [12], > 400 µg/mL; with Human alphaherpesvirus 1 [13] it was 200 µg/mL (≈ 600 µM). The MCC in the test listed under Oryctolagus cuniculus was > 400 µg/mL.
